GalR3 antag: blocks the human galanin receptor 3 | O60755 | HEK293 GalR3-CNG cAMP membrane potential fluorescence; galR3 body fused to GalR1 C-terminus | inhibition, % at 3 µM | 360,000 tested, 0.44% active | AID 651719;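 active = inhibition above the screen-wide average plus 3 SD, cut at about 13% in these data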;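 note: forskolin and galanin both at EC90 stimulate the cells; cAMP rise reported by CNG channel membrane potential dye signal; 0% = forskolin plus galanin with DMSO and 100% = forskolin alone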
Target sequence (O60755 1-299 limits assumed): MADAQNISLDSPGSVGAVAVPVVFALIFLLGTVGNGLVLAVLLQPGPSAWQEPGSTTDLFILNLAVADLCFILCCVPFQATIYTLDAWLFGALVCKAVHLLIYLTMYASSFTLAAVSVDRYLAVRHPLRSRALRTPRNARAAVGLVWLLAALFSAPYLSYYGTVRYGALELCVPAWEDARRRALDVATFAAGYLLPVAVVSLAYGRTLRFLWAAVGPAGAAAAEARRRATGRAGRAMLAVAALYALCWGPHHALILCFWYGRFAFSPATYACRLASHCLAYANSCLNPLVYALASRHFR
CHO parental Ca: signal in parental CHO cells, OX1R antagonist counter-screen; parental CHO-K1, ATP-induced calcium, Fluo-8 fluorescence; inhibition, % at 5.6 µM; 330,000 tested, 0.63% active; AID 463079;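 active = inhibition above that plate's mean sample inhibition plus 3 SD, cut at about 26% in these data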;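 note: 0% = ATP-challenged DMSO wells and 100% = DMSO wells without ATP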
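Assay system: untransfected parental CHO cell line. Also added: ATP agonist challenge. Dosing: one dose, 5.6 µM nominal. Measured by: Fluo-8 fluorescence. Read-out: % inhibition. Benchmarks: ATP wells versus no-ATP DMSO wells. Repeats: no replicates.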
TAAR1 ag: human TAAR1 agonism. Q96RJ0. CHO RD-HGA16 TAAR1, Fluo-8 calcium fluorescence; vehicle wells 0%, saturating PEA agonist 100%. activation, % at 3 µM. 360,000 tested, 0.99% active;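 active = activation above the mean activation of all test compounds in the run plus 3 SD, cut at about 38% in these data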
Target sequence (Q96RJ0 whole entry, looked up): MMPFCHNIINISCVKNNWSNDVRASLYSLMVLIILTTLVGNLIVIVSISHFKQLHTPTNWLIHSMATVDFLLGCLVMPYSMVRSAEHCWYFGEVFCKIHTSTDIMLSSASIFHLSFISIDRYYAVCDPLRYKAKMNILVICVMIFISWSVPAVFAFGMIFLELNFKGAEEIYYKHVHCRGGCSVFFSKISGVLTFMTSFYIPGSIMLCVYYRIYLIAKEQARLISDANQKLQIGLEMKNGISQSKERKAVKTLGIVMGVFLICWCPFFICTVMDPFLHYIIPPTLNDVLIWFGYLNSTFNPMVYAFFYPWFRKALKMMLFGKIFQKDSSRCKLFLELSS
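Repeats: no replicates (n 1) | Material: CHO-derived RD-HGA16 cells with stable Gα16 and human TAAR1 | Technique: Kinetic Fluo-8 calcium fluorescence | Schedule: 17-24 h seeding, 75 min 37 °C dye, 30 min RT | Evaluation: % activation from peak over basal fluorescence ratio, DMSO-to-PEA scaled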
TAAR1 antag: antagonists of human TAAR1 | CHO RD-HGA16 TAAR1, Fluo-8 calcium fluorescence, antagonist | AID 624466 | 360,000 tested, 1.5% active | inhibition, % at 3 µM;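 active = inhibition above a per-plate cutoff, the mean inhibition of test compounds on that plate plus 3 SD, cut at about 49% in these data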;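 note: 0% = DMSO plus EC80 beta-PEA response and 100% = DMSO alone without agonist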
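Material: RD-HGA16 CHO cells with stable hTAAR1 and Gα16; Dosing: single nominal final test compound concentration of 3 µM; Schedule: seeding 17-24 h prior, 75-min 37 °C, 30-min RT dye loading; Detection: kinetic Fluo-8 calcium fluorescence measurement; Measure: % inhibition from peak post-agonist over basal fluorescence ratio; Benchmarks: vehicle and agonist controls.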
OX1R antag-1: human HCRTR1 antagonism | CHO/OX1R cells, Fluo-8 calcium fluorescence, orexin A | AID 434989 | 330,000 tested, 0.43% active | O43613 | inhibition, % at 5 µM;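 active = inhibition above its plate's threshold, mean inhibition of all tested compounds on the plate plus 3 SD, cut at about 37% in these data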;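 note: 0% = orexin A challenge wells and 100% = SB-334867-A antagonist wells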
OX1R antag-2: OX1R (human) antagonism; OX1R-expressing cells, FRET antagonist read-out; inhibition, % at 6.6 µM; 330,000 tested, 1.8% active; in the data active = inhibition mostly above about 38%, no sharp cut-off; inactive = mostly below about 40%;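 note: 0% = agonist challenge alone and 100% = reference antagonist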
The depositor's hits bear a star; . = no result shown. Shown are actives, neighbours in structure and some others; about 4.3% of the full set was active somewhere.

SMILES	GalR3 antag	CHO parental Ca	TAAR1 ag	TAAR1 antag	OX1R antag-1	OX1R antag-2
CCN(C(=O)c1ccc2c(=O)n3c(nc2c1)CCCCC3)c1cc(OC)ccc1OC	-7	-15	0	-17	-32	12
O=C(CCNC(=O)c1ccc([N+](=O)[O-])cc1)Nc1ccc(F)cc1	-8	-5	10	4	-13	31
O=C(Nc1cnn(Cc2ccc(Cl)cc2)c1)c1ccc([N+](=O)[O-])cc1	3	64*	21	13	14	16
Brc1ccc(CSc2ccc3nnc(-c4ccccn4)n3n2)cc1	-6	-24	5	39	-22	39
O=c1[nH]c(=S)[nH]c2nc(-c3ccccc3)cnc12	-1	-4	-1	-15	-11	63*
CC1(C)N=C(N)N=C(N)N1c1ccc(CCCCc2ccccc2)cc1	101*	.	7	-34	.	.
OCCCNC(=S)Nc1ccc2nc(-c3ccccn3)c(-c3ccccn3)nc2c1	0	-11	3	-4	-13	75*
O=C1[C@H](Cc2ccccc2)NCCCC[C@H](c2ccc(Cl)cc2)N1Cc1ccc(Cl)cc1	-6	.	7	6	.	.
CC(C)n1c(=N)c(C(=O)NCCc2ccccc2)cc2c(=O)n3ccccc3nc21	-4	-18	-1	-2	-16	55*
Nc1ccc2nc3c(=O)n(C4CCCCC4)c(=O)[nH]c3nc2c1	-5	39*	88*	33	46*	53
Cc1cc(C)c(C(=O)Cn2cnc3cc([N+](=O)[O-])ccc3c2=O)cc1C	-5	-13	-2	-11	-6	24
c1ccc2c(CCNc3ncnc4nc[nH]c34)c[nH]c2c1	-4	4	10	59*	-9	13
Cc1nccn1-c1ccc(NC(=O)[C@H]2O[C@@H](n3ccc(N)nc3=O)[C@H](O)[C@@H]2O)cc1	-1	.	5	-15	.	.
CC(C)(C)c1ccc(C(=O)Nc2cccc(-n3cnnn3)c2)cc1	2	16	6	58*	14	13
CCCCNC(=O)c1cc2c(=O)n3cccc(C)c3nc2n(Cc2ccncc2)c1=N	-7	-16	-2	0	-22	41*
CCOC(=O)C1CCCN(C(=O)C2c3ccccc3Oc3ccccc32)C1 (stereo not drawn)	-1	22	13	8	22	45*
COC(=O)C1=C(C)N(Cc2cccc(C(F)(F)F)c2)C(=NCc2ccc(C(F)(F)F)cc2)NC1c1ccccc1C(F)(F)F (stereo not drawn)	-7	.	1	-17	.	.
Brc1cccc(CN2CCN(c3ncc(Cc4ccccc4)cn3)CC2)n1	-9	.	1	-18	.	.
COc1cc(/C=C/c2nc(N)nc(-c3ccccc3O)n2)cc(OC)c1OC	1	-16	9	47	-35	16
CCC1(c2ccc(F)cc2)NC(=O)N(CC(=O)N2CCc3ccccc32)C1=O (stereo not drawn)	0	-8	68*	24	2	-3
N#Cc1ccccc1COC(=O)c1cc(S(=O)(=O)N2CCOCC2)ccc1F	0	.	2	4	.	.
COC(=O)c1ccc2nc(-c3ccc(F)cc3)c(CC3CCCCC3)n2c1	-2	.	-2	-12	.	.
CCOc1ccccc1C(=O)Nc1ccccc1C(N)=O	-7	-4	2	7	5	7
Cc1cc(C)n(CC(=O)N/N=C/c2ccc([N+](=O)[O-])s2)n1	-4	-4	4	4	-10	58*
O=C(C#Cc1ccccc1)c1ccco1	-4	16	5	18	25	23
SMILES	GalR3 antag	CHO parental Ca	TAAR1 ag	TAAR1 antag	OX1R antag-1	OX1R antag-2
Cc1[nH]c2ccccc2c1C(=O)C(=O)NCCc1c[nH]c2ccccc12	-6	-14	45*	75*	-10	36
Cc1ccc(NC(=O)COc2ccccc2C#N)cc1S(=O)(=O)N1CCCCCC1	-4	12	8	52*	22	4
Nc1ccc2nc(CCc3ccccc3)[nH]c2c1	3	-12	1	-4	-8	21
O=C(NNC(=O)C1CC1)c1cc2cc3ccccc3nc2s1	-2	5	2	-10	-17	54*
CCN(CC(=O)Nc1ccccc1-c1ccccc1)Cc1nc2ccccc2c(=O)[nH]1	-2	-24	1	5	-10	67*
O=C(NC1CCCC1)C(NS(=O)(=O)c1cccc2nsnc12)c1ccccc1 (stereo not drawn)	-2	-22	1	13	-28	53*
COc1ccc2ccc3c(c2c1)N=CC1(O3)N(C)c2ccccc2C1(C)C (stereo not drawn)	.	-27	.	.	-28	28
CCOC(=O)N1CCC(N2CCN(S(=O)(=O)c3ccc([N+](=O)[O-])cc3)CC2)CC1	-6	9	10	-1	-9	54*
COc1ccccc1-c1noc2c1C(=O)NCC2	-6	.	1	2	.	.
COc1ccc(C)cc1N/C(N)=N/c1nc(C)cc(C)n1	-6	-13	18	-11	-19	8
COc1ccc(C(C(=O)NCC2CCCO2)N(Cc2ccccc2)C(=O)c2snc(C(N)=O)c2N)cc1OC (stereo not drawn)	-8	-10	12	21	-17	23
O=C(CN1C(=O)S/C(=C/c2ccncc2)C1=O)Nc1ccccc1	-1	-2	3	-2	-7	64*
O=C(CN1C(=O)c2cccc3cccc1c23)N1CCc2ccccc2C1	-5	-12	13	2	-4	18
Cc1ccc(-c2nn(CC(=O)N3CCOCC3)c(=O)c3ccccc23)cc1S(=O)(=O)N(C)C	0	-9	0	-19	-13	12
COC(=O)[C@]1(Sc2ccc(C)cc2)CC(=O)N[C@@H]1c1ccccc1	-1	.	1	3	.	.
Nc1cc(-c2ccc(Cl)cc2)nn1S(=O)(=O)c1ccccc1	3	48*	2	-14	-13	25
CCC(NC(=S)NCc1ccc(F)cc1)c1ccc(C(C)C)cc1 (stereo not drawn)	-5	42*	11	38	-3	19
Cc1cccn2c(=O)c3cc(C(=O)NCc4cccnc4)c(=N)n(C(C)C)c3nc12	-3	14	8	-3	-16	41*
CN(C)c1ccc(NC(=O)/C=C/c2ccccc2Cl)cc1	-3	-16	4	18	-8	64*
Cc1ccc2nc(SCC(=O)Nc3cccc([N+](=O)[O-])c3)[nH]c2c1	-6	12	6	15	53*	14
COc1ccc(C2Nc3ccccc3C(=O)N2c2ccccc2)cc1Cn1cc([N+](=O)[O-])cn1 (stereo not drawn)	-4	-12	5	22	-32	7

Screens (PubChem BioAssay)
